This is an account of results in ChEMBL document CHEMBL1155008, “Brassinosteroids: synthesis and activity of some fluoro analogues” (J Med Chem, 2008).

One experiment deals with BJ. Put plainly: Cytotoxicity against human BJ cells assessed as cell survival after 72 hrs by calcein-AM assay. In kind it is cell-based. Put shortly:
(§1)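 Cells grown in DMEM with 10% fetal calf serum, 4 mM glutamine, penicillin/streptomycin, 37 °C, 5% CO2. Seeded at about 1.25 × 10^5 cells/mL and stabilised 3 h. Six 4-fold dilutions added from DMSO stocks, highest usually 50 µM, DMSO ≤0.6% final. After 72 h, calcein AM for 1 h, fluorescence read. Triplicates, ≥3 repeats; IC50 from dose-response curves.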

For the next experiment, the system named is CCRF-CEM. Put plainly: Cytotoxicity against human CEM cells assessed as cell survival after 72 hrs by calcein-AM assay. In kind it is functional, cell-based. Put shortly: as §1
The subject of the next experiment is MCF7. Nature of the experiment: Cytotoxicity against human MCF7 cells assessed as cell survival after 72 hrs by calcein-AM assay. To be noted: MCF7, 72 h. Format: functional, cell-based. An outline of the steps: as §1
In the next experiment the test system is RPMI-8226. Put plainly: Cytotoxicity against human RPMI 8226 cells assessed as cell survival after 72 hrs by calcein-AM assay. To be noted: RPMI-8226, 72 h. Format: functional, cell-based. Put shortly: as §1
The next experiment relates to Phaseolus vulgaris. Nature of the experiment: Phyto activity in Phaseolus vulgaris cv. Pinto assessed as prolongation of the second internode after 5 days by brassinolide-type activity assay. In kind it is functional. Put shortly: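 Bean seedlings germinated 2 days, grown in perlite with diluted Hoagland solution (pH 5.7) at 25-27 °C under 16/8 h light. Seven-day-old plants with 2 mm second internodes received compound in 5 µL lanolin at the bract scar; controls got lanolin alone. ≥7 plants per experiment, ≥3 repeats. Internode length measured after 5 days, difference from control.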

Where only a bound is given, the exact number is not on record here.

As for `CC(=O)O[C@H]1CC[C@H]2[C@@H]3CC(=O)[C@@]4(F)C[C@H](O)CC[C@]4(C)[C@H]3CC[C@]12C`, the IC50 in the experiment on BJ, with CCRF-CEM, in the experiment on MCF7 and in the experiment on RPMI-8226 was over 50 µM in each case. Also, in the experiment on Phaseolus vulgaris, the Activity is given as 21.4 mm.
As for `C[C@]12CC[C@H]3[C@@H](CC(=O)[C@@]4(F)C[C@H](O)CC[C@]34C)[C@@H]1CC[C@@H]2O`, the IC50 in the experiment with BJ, with CCRF-CEM, in the experiment on MCF7 and in the experiment on RPMI-8226 was over 50 µM each time. Besides, the Activity with Phaseolus vulgaris is 43.4 mm.
As to `CC(=O)O[C@H]1CC[C@H]2[C@@H]3CC(=O)[C@@]4(F)C[C@H](F)CC[C@]4(C)[C@H]3CC[C@]12C`, the concentration for half-maximal inhibition (IC50) in the experiment with BJ is over 50 µM; with CCRF-CEM, 42.9 µM; with MCF7 it was over 50 µM; in the experiment with RPMI-8226 it was over 50 µM. The Activity in the experiment on Phaseolus vulgaris came out at 19.8 mm.
Turning to `C[C@]12CC[C@H]3[C@@H](CC(=O)[C@@]4(F)C[C@H](F)CC[C@]34C)[C@@H]1CC[C@@H]2O`, the IC50 in the experiment on BJ, with CCRF-CEM, with MCF7 and in the experiment on RPMI-8226 was over 50 µM throughout. Further, the Activity with Phaseolus vulgaris amounted to 18.4 mm.
With `CC(C)[C@@H](C)[C@@H](O)[C@H](O)[C@@H](C)[C@H]1CC[C@H]2[C@@H]3CC(=O)[C@H]4C[C@H](F)CC[C@]4(C)[C@H]3CC[C@]12C`, the IC50 with BJ was 45.9 µM; in the experiment on CCRF-CEM it was 13.8 µM; with MCF7, 25.7 µM; in the experiment on RPMI-8226 it was 23.5 µM. For the same compound, the Activity in the experiment with Phaseolus vulgaris turned out to be 13.2 mm.
For `C[C@]12CC[C@H]3[C@@H](CC(=O)[C@@]4(F)C[C@@H](O)CC[C@]34C)[C@@H]1CC[C@@H]2O` the same measures were over 50 µM, over 50 µM, over 50 µM, over 50 µM and 16.9 mm.
With `C[C@]12CC[C@@H](F)C[C@@H]1C(=O)C[C@@H]1[C@@H]2CC[C@]2(C)C(=O)CC[C@@H]12`, the IC50 with BJ, with CCRF-CEM, in the experiment with MCF7 and in the experiment on RPMI-8226 was over 50 µM in each case. Also, the Activity in the experiment on Phaseolus vulgaris stood at 14.9 mm.
For `C[C@]12CC[C@H](O)C[C@@H]1C(=O)C[C@@H]1[C@@H]2CC[C@]2(C)[C@@H](OC(=O)c3ccccc3)CC[C@@H]12`, the IC50 in the experiment with BJ, with CCRF-CEM, with MCF7 and in the experiment on RPMI-8226 was over 50 µM throughout. The Activity in the experiment on Phaseolus vulgaris is listed as 3.8 mm.
With `CC(C)[C@@H](C)[C@H](O)[C@@H](O)[C@@H](C)[C@H]1CC[C@H]2[C@@H]3CC(=O)[C@H]4C[C@H](F)CC[C@]4(C)[C@H]3CC[C@]12C`, the IC50 with BJ is 45.9 µM; in the experiment on CCRF-CEM it was 13.8 µM; with MCF7, 25.7 µM; in the experiment with RPMI-8226 it was 23.5 µM. The Activity in the experiment with Phaseolus vulgaris was 13.2 mm.
For `CC(=O)O[C@H]1CC[C@H]2[C@@H]3CC(=O)[C@@]4(F)C[C@H](O)[C@H](O)C[C@]4(C)[C@H]3CC[C@]12C` the same measures were over 50 µM, over 50 µM, over 50 µM, over 50 µM and 12.3 mm.
For `CC(=O)O[C@H]1CC[C@H]2[C@@H]3CC(=O)[C@@]4(F)C[C@@H](O)[C@@H](O)C[C@]4(C)[C@H]3CC[C@]12C` the same measures were over 50 µM, over 50 µM, over 50 µM, over 50 µM and 21.4 mm.
Regarding `C[C@]12CC[C@@H](F)C[C@@H]1C(=O)C[C@@H]1[C@@H]2CC[C@]2(C)[C@@H](OC(=O)c3ccccc3)CC[C@@H]12`, the IC50 with BJ, with CCRF-CEM, in the experiment on MCF7 and in the experiment with RPMI-8226 was over 50 µM each time. The Activity in the experiment on Phaseolus vulgaris worked out at 0.8 mm.
With `CC(C)[C@@H](C)/C=C/[C@@H](C)[C@H]1CC[C@H]2[C@@H]3CC(=O)[C@H]4C[C@H](F)CC[C@]4(C)[C@H]3CC[C@]12C`, the IC50 in the experiment with BJ, in the experiment on CCRF-CEM, in the experiment with MCF7 and in the experiment with RPMI-8226 was over 50 µM throughout. For the same compound, in the experiment on Phaseolus vulgaris, the Activity amounted to 9.9 mm.
For the compound `CC[C@@H](C(C)C)[C@@H](O)[C@H](O)[C@@H](C)[C@H]1CC[C@H]2[C@@H]3CC(=O)[C@H]4C[C@H](O)[C@H](O)C[C@]4(C)[C@H]3CC[C@]12C`, the IC50 was over 50 µM in the experiment on BJ, over 50 µM with MCF7 and 26 µM in the experiment with RPMI-8226.
As to `C[C@]12CC[C@H]3[C@@H](CC(=O)[C@@]4(F)CC=CC[C@]34C)[C@@H]1CC[C@@H]2O`, the IC50 with BJ, with CCRF-CEM, in the experiment on MCF7 and with RPMI-8226 was over 50 µM each time. Further, the Activity with Phaseolus vulgaris was determined as 13.6 mm.
Consider `C[C@]12CC[C@H]3[C@@H](CC(=O)[C@@]4(F)C[C@@H](O)[C@@H](O)C[C@]34C)[C@@H]1CC[C@@H]2O`, for which the IC50 with BJ was over 50 µM; in the experiment with CCRF-CEM it was over 50 µM; in the experiment with MCF7 it was over 50 µM; in the experiment with RPMI-8226 it was 45.4 µM. The Activity in the experiment on Phaseolus vulgaris came to 21.8 mm.
For `CC(=O)O[C@H]1CC[C@H]2[C@@H]3CC(=O)[C@@]4(F)C[C@@H](O)CC[C@]4(C)[C@H]3CC[C@]12C`, the IC50 with BJ, in the experiment with CCRF-CEM, with MCF7 and with RPMI-8226 was over 50 µM each time. Besides, the Activity with Phaseolus vulgaris is reported as 17.1 mm.
`C[C@]12CC[C@H]3[C@@H](CC(=O)[C@@]4(F)C[C@H](O)[C@H](O)C[C@]34C)[C@@H]1CC[C@@H]2O`: the IC50 in the experiment on BJ, with CCRF-CEM, in the experiment with MCF7 and in the experiment with RPMI-8226 was over 50 µM throughout. For the same compound, the Activity in the experiment on Phaseolus vulgaris turned out to be 19.5 mm.
Take `C[C@]12CC[C@@H](F)C[C@@H]1C(=O)C[C@@H]1[C@@H]2CC[C@]2(C)[C@@H](O)CC[C@@H]12`: the IC50 in the experiment on BJ, in the experiment with CCRF-CEM, with MCF7 and in the experiment on RPMI-8226 was over 50 µM throughout. The Activity in the experiment with Phaseolus vulgaris worked out at 5.9 mm.
Consider `CC(=O)O[C@H]1CC[C@H]2[C@@H]3CC(=O)[C@@]4(F)CC=CC[C@]4(C)[C@H]3CC[C@]12C`, for which the IC50 in the experiment on BJ, with CCRF-CEM, in the experiment on MCF7 and in the experiment with RPMI-8226 was over 50 µM each time. For the same compound, the Activity in the experiment with Phaseolus vulgaris came out at 21.8 mm.
For the compound `CC(C)[C@@H](C)/C=C/[C@@H](C)[C@H]1CC[C@H]2[C@@H]3CC(=O)[C@H]4C[C@@H](O)CC[C@]4(C)[C@H]3CC[C@]12C`, the IC50 in the experiment with BJ was 42 µM; in the experiment with CCRF-CEM, 26.4 µM; in the experiment on MCF7 it was 40.4 µM; with RPMI-8226 it was 27 µM. The Activity in the experiment on Phaseolus vulgaris was found to be 9.4 mm.
